Test results reported in ChEMBL document CHEMBL1149913, “De novo design of nonpeptidic compounds targeting the interactions between interferon-alpha and its cognate cell surface receptor” (J Med Chem, 2008).
Calls of active or inactive are those of the source. The rule behind the calls is not given here.

How the values were obtained:
[1] = biological target: T1, Interferon alpha/beta receptor 1 (Homo sapiens) (UniProt P17181); assay: Activity at IFNAR in human Daudi cells assessed as induction of stat1 tyrosine phosphorylation at 100 umol after 5 to 30 mins; type: cell-based
T1 sequence (whole entry): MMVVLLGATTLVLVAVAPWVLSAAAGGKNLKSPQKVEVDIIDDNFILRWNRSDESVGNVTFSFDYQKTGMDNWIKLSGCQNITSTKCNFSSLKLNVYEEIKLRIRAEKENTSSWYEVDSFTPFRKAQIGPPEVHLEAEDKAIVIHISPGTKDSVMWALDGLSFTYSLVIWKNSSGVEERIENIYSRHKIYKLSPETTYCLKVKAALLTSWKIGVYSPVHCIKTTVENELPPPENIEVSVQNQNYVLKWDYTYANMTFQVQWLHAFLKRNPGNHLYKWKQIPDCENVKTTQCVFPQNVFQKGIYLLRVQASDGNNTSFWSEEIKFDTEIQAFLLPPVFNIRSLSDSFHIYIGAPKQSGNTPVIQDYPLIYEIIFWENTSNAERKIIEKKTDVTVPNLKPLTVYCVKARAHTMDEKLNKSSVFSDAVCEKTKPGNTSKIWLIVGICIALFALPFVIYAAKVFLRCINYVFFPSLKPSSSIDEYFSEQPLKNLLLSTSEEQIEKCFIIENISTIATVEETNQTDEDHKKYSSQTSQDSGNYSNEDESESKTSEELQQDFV

[2] = biological target: T1, Interferon alpha/beta receptor 1 (Homo sapiens); assay: Antagonist activity at IFNAR in human Daudi cells assessed as reduction of IFN-inducible Stat1:Stat1-pIRE complex formation at 100 umol by electrophoretic mobility shift assay; type: functional, cell-based
[3] = biological target: T1, Interferon alpha/beta receptor 1 (Homo sapiens); assay: Antagonist activity at IFNAR in human Daudi cells assessed as inhibition of IFN-inducible Stat1 tyrosine phosphorylation by SDS-PAGE; type: functional, cell-based
Summary of the method: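 Daudi cells were left untreated or exposed to IFN alfacon-1 (100 pg) for 15 min, with or without compound (dose–response 20–100 µM). Lysates were run on SDS-PAGE, transferred to nitrocellulose and immunoblotted for phospho-Stat1. Membranes were stripped and reprobed for total Stat1, or β-actin served as the loading control.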

[4] = biological target: T1, Interferon alpha/beta receptor 1 (Homo sapiens); assay: Antagonist activity at IFNAR in human Daudi cells assessed as reduction of IFN-inducible Stat1:Stat3-pIRE complex formation at 100 umol by electrophoretic mobility shift assay; type: functional, cell-based

SMILES	Activity [1]	other results
COCCNc1cc(OCCN(C)C)nc(OCCCNC(=N)N)n1	inactive	–
CCOc1cc(N(C)C)nc(NCCCOC(C)C)n1	inactive	–
CC(C)OCCCNc1cc(OCCN(C)C)nc(OCCCNC(=N)N)n1	inactive	–
COCCNc1nc(OCCCCN)cc(OCCN(C)C)n1	inactive	–
CN(C)CCSc1nccc(-c2ccco2)n1	inactive	–
CC(C)OCCCNc1nc(OCCCN)cc(OC(C)C)n1	inactive	–
CN(C)CCSc1ccc(-c2cc(-c3cccs3)nc(SCCN(C)C)n2)cc1	inactive	Activity [2]: Active; Activity [3]: Dose-dependent effect; Activity [4]: Active
CCOc1cc(OCCN(C)C)nc(OCCN(C)C)n1	inactive	–
CC(C)OCCCNc1cc(OCCN(C)C)nc(Oc2ccc(CCN)cc2)n1	inactive	–
CC(C)OCCCNc1nc(OCCN(C)C)cc(OC(C)C)n1	inactive	–
COCCNc1cc(OCCN(C)C)nc(Oc2ccc(CCN)cc2)n1	inactive	–
COCCNc1cc(OC(C)C)nc(OC(C)C)n1	inactive	–
CCOc1cc(OCCCN)nc(NCCCOC(C)C)n1	inactive	–
CC(C)OCCCNc1nc(OCCCCNC(=N)N)cc(OCCN(C)C)n1	inactive	–
CN(C)CCSc1ccc(-c2cc(-c3ccco3)nc(SCCN(C)C)n2)cc1	inactive	Activity [2]: Active; Activity [3]: Dose-dependent effect; Activity [4]: Active
CN(C)CCSc1nccc(-c2cccs2)n1	inactive	–
COCCNc1nc(OCCCCNC(=N)N)cc(OCCN(C)C)n1	inactive	–
CC(C)OCCCNc1nc(OCCCCN)cc(OCCN(C)C)n1	inactive	–
COCCNc1cc(OCCN(C)C)nc(OCCN)n1	inactive	–
CCOc1cc(OCCCCN)nc(NCCCOC(C)C)n1	inactive	–
COCCNc1cc(OCCN(C)C)nc(OCCCN)n1	inactive	–
CC(C)Oc1cc(OCCN(C)C)nc(OCCN(C)C)n1	inactive	–
CCOc1cc(OCCN(C)C)nc(NCCCOC(C)C)n1	inactive	–
CC(C)OCCCNc1cc(OCCN(C)C)nc(OCCCN)n1	inactive	–
CC(C)OCCCNc1nc(OCCN)cc(OCCN(C)C)n1	inactive	–
COCCNc1cc(OCCN(C)C)nc(OCCNC(=N)N)n1	inactive	–
